The values below come from ChEMBL document CHEMBL3526015, “Metabolism of the c-Fos/activator protein-1 inhibitor T-5224 by multiple human UDP-glucuronosyltransferase isoforms” (Drug Metab Dispos, 2011).

In data set [1] the target is T1, UDP-glucuronosyltransferase 1A1 (Homo sapiens, UniProt P22309).
T1 sequence (P22309 whole entry): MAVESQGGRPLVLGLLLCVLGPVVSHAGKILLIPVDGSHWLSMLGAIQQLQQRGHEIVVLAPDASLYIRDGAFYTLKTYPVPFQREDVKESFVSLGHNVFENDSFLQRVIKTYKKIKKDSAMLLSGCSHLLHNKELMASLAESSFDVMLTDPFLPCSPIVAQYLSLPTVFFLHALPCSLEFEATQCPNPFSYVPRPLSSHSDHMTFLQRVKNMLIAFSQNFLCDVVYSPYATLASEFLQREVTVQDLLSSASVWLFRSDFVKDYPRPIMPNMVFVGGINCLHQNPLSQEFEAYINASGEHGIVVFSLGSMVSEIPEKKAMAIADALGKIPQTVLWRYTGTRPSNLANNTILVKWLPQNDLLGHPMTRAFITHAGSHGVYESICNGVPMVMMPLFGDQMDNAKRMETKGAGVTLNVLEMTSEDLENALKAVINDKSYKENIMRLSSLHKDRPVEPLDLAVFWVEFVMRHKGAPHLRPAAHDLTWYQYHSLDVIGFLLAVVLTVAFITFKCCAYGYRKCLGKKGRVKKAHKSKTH
In words: Drug level assessed as human UGT1A1-mediated compound formation from 5 to 50 uM T-5224 after 60 mins in presence of UDP-glucuronic acid by HPLC method. In kind it is ADME. Conditions: recombinant enzyme, 1 h. The gist of the method: (§1)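 Recombinant human UGT microsomes from baculovirus-infected insect cells, 0.1 mg protein/mL, in 50 mM Tris-HCl pH 7.5, 8 mM MgCl2, alamethicin. T-5224 in DMSO (2% v/v final). Preincubated 5 min at 37°C, started with 2 mM UDPGA, run 60 min at 37°C and stopped with acetonitrile. Glucuronides resolved by C18 HPLC with UV at 290 nm. Linearity was checked at 0.05–0.2 mg/mL protein and 10–60 min.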

The target in data set [2] is T2, UDP-glucuronosyltransferase 1A3 (Homo sapiens, UniProt P35503).
T2 sequence (P35503 whole entry): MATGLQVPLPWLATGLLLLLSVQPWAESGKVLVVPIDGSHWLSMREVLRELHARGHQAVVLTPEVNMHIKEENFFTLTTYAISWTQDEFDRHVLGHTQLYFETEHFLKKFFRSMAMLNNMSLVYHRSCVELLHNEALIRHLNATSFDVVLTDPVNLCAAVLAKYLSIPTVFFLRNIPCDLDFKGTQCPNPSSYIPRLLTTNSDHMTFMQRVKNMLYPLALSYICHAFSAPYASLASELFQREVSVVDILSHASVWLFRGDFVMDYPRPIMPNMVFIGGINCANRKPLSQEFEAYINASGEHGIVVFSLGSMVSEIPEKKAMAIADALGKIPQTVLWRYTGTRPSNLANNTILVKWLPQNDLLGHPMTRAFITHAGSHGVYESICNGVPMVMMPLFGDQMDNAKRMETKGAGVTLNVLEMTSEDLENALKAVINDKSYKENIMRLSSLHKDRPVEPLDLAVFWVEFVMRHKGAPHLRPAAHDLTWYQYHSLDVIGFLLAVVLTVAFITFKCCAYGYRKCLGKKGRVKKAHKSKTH
In words: Drug level assessed as human UGT1A3-mediated compound formation from 5 to 50 uM T-5224 after 60 mins in presence of UDP-glucuronic acid by HPLC method. The class given is ADME. Conditions: recombinant enzyme, 1 h. The gist of the method: as §1

The target of data set [3] is T3, UDP-glucuronosyltransferase 1A8 (Homo sapiens, UniProt Q9HAW9).
T3 sequence (Q9HAW9 whole entry): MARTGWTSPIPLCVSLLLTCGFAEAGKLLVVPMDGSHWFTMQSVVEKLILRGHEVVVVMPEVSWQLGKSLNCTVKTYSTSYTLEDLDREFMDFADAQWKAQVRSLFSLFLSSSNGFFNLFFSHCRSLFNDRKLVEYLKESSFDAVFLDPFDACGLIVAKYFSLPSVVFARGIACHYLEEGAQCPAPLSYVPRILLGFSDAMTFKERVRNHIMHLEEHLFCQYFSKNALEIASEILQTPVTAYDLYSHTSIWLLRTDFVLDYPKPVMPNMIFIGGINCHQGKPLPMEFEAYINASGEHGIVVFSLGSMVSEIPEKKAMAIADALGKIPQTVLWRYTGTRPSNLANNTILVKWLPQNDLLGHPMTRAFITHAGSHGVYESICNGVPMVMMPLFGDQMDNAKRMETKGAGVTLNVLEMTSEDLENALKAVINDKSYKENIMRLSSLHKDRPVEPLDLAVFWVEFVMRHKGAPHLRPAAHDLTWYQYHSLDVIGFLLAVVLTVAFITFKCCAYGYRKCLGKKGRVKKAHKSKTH
In words: Drug level assessed as human UGT1A8-mediated compound formation from 5 to 50 uM T-5224 after 60 mins in presence of UDP-glucuronic acid by HPLC method. The following applies: recombinant enzyme, 1 h. The class given is ADME. The gist of the method: as §1

Data set [4] has as its target T1, UDP-glucuronosyltransferase 1A1. In words: Drug level assessed as human UGT1A1-mediated compound formation from 5 to 50 uM T-5224 after 10 to 60 mins in presence of UDP-glucuronic acid by HPLC method. The class given is ADME. Conditions: recombinant enzyme. The method in brief:
as §1

Data set [5] has as its target T2, UDP-glucuronosyltransferase 1A3. The data set can be described thus: Drug level assessed as human UGT1A3-mediated compound formation from 5 to 50 uM T-5224 after 10 to 60 mins in presence of UDP-glucuronic acid by HPLC method. In kind it is ADME. Conditions: recombinant enzyme. The method in brief: as §1
Data set [6] concerns the target T3, UDP-glucuronosyltransferase 1A8. In words: Drug level assessed as human UGT1A8-mediated compound formation from 5 to 50 uM T-5224 after 10 to 60 mins in presence of UDP-glucuronic acid by HPLC method. The class given is ADME. Conditions: recombinant enzyme. The method in brief:
as §1

The target in data set [7] is T1, UDP-glucuronosyltransferase 1A1. The data set can be described thus: Drug level assessed as human UGT1A1-mediated compound formation from 5 to 50 uM T-5224 after 60 mins in presence of UDP-glucuronic acid using 0.05 to 0.2 mg/ml by HPLC method. The class given is ADME. The following applies: recombinant enzyme, 1 h. The method in brief:
as §1

Data set [8] addresses T2, UDP-glucuronosyltransferase 1A3. In words: Drug level assessed as human UGT1A3-mediated compound formation from 5 to 50 uM T-5224 after 60 mins in presence of UDP-glucuronic acid using 0.05 to 0.2 mg/ml by HPLC method. In kind it is ADME. The following applies: recombinant enzyme, 1 h. The method in brief: as §1
Data set [9] deals with T3, UDP-glucuronosyltransferase 1A8. The data set can be described thus: Drug level assessed as human UGT1A8-mediated compound formation from 5 to 50 uM T-5224 after 60 mins in presence of UDP-glucuronic acid using 0.05 to 0.2 mg/ml by HPLC method. In kind it is ADME. Conditions: recombinant enzyme, 1 h. The method in brief:
as §1

Data set [10] concerns Liver microsome. The data set can be described thus: Drug level in pooled human liver microsomes treated with T-5224 assessed as compound formation in presence of UDPGA by LC-MS/MS method. In kind it is ADME. On the technique in general: Microsomes from liver hold many membrane-bound enzymes, among them those of drug oxidation.
The test system of data set [11] is Liver microsome. The data set can be described thus: Drug level in pooled human liver microsomes treated with 10 uM T-5224 assessed as compound formation after 10 mins by HPLC method. The class given is ADME. The gist of the method:
(§2)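 Pooled human liver microsomes at 0.5 mg protein/mL, or pooled intestinal microsomes at 0.25 mg/mL, in 50 mM Tris-HCl pH 7.5, 8 mM MgCl2, alamethicin, with 2 mM UDPGA. T-5224 at 10 μM, 10 min at 37°C after 5 min preincubation; stopped with acetonitrile. HPLC with UV at 290 nm. Linearity was tested over 0.1–1.0 mg/mL protein and 5–30 min.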

Data set [12] is described as follows: Drug level in pooled human intestinal microsomes treated with 10 uM T-5224 assessed as compound formation after 10 mins by HPLC method. The class given is ADME, Intestine, Microsome. The gist of the method: as §2
Data set [13] deals with Liver microsome. In words: Drug level in pooled human liver microsomes treated with 10 uM T-5224 assessed as compound formation after 5 to 30 mins by HPLC method. The class given is ADME. The method in brief: as §2
Data set [14] in a line: Drug level in pooled human intestinal microsomes treated with 10 uM T-5224 assessed as compound formation after 5 to 30 mins by HPLC method. In kind it is ADME, Intestine, Microsome. The method in brief: as §2
In data set [15] the test system is Liver microsome. In words: Drug level in pooled human liver microsomes treated with 10 uM T-5224 assessed as compound formation after 10 mins using 0.1 to 1.0 mg/ml microsomal protein content by HPLC method. The class given is ADME. The gist of the method: as §2
Data set [16] can be described thus: Drug level in pooled human intestinal microsomes treated with 10 uM T-5224 assessed as compound formation after 10 mins using 0.1 to 1.0 mg/ml microsomal protein content by HPLC method. In kind it is ADME, Intestine, Microsome. The gist of the method: as §2

As for `O=C(O)CCc1cc(C(=O)c2ccc(OC3CCCC3)cc2O)ccc1OCc1ccc2c(O[C@@H]3O[C@H](C(=O)O)[C@@H](O)[C@H](O)[C@H]3O)noc2c1`, the Drug metabolism result in [1] was “metabolite_detected”; in [2] it was “metabolite_detected”; in data set [3], “metabolite_detected”; in data set [4], “Dose-dependent effect”; in data set [5], “Dose-dependent effect”; in data set [6], “Dose-dependent effect”. In addition, the Drug metabolism result in data set [7] is given as “Dose-dependent effect”; in data set [8], “Dose-dependent effect”; in [9], “Dose-dependent effect”; in data set [10], “metabolite_detected”; in [11] it was “metabolite_detected”; in data set [12], “metabolite_detected”. For the same compound, the Drug metabolism result in [13], in data set [14], in data set [15] and in data set [16] was “Dose-dependent effect” throughout.
